pEC50: −log10 of the molar value.
Key:
SARS-CoV-2 [1] = assay: (§1) Antiviral activity against SARS-CoV-2 nCoV-2019BetaCoV/Wuhan/WIV04/ infected in African green monkey Vero E6 cells assessed as inhibition of viral replication at 5 uM when host cells were pretreated for 1 hr followed by viral infection then followed by removal of infected supernatant and subsequent culture addition with fresh compounds and measured after 24 hrs by qRT-PCR method relative to control; type: functional; details: Severe acute respiratory syndrome coronavirus 2, nCoV-2019BetaCoV/Wuhan/WIV04/, Vero C1008, time 25 hrs
Vero C1008 = assay: Cytotoxicity against African green monkey Vero E6 cells by CCK8 assay; type: cell-based; details: chlorocebus sabaeus
In short: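 Vero E6 cell viability was read by CCK-8 colorimetric assay.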

SARS-CoV-2 [2] = assay: as §1, with “replication” for “replication at 5 uM”, “method” for “method relative to control”; type: functional, organism-based; details: Severe acute respiratory syndrome coronavirus 2, nCoV-2019BetaCoV/Wuhan/WIV04/, Vero C1008
[3] = Cmax in CD-1 mouse at 50 mg/kg, po by LC-MS/MS analysis; type: ADME, organism-based; set-up: route oral, dose 50 mg/kg; details: in vivo
In short: (§2)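 Mice were fasted 12 h. Dosing was 50 mg/Kg orally or 25 mg/Kg intravenously, in DMSO-ethanol-PEG300-saline (5/5/40/50, v/v/v/v). Blood was drawn from the femoral vein into heparinized tubes at several post-dose times, and analytes were measured by LC-MS/MS.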

[4] = Half life in CD-1 mouse at 25 mg/kg, iv by LC-MS/MS analysis; type: ADME, organism-based; details: in vivo; for half-life: CD-1, mouse; in short: as §2
[5] = Half life in CD-1 mouse at 50 mg/kg, po by LC-MS/MS analysis; type: ADME, organism-based; details: in vivo; in short: as §2
[6] = AUClast in CD-1 mouse at 50 mg/kg, po by LC-MS/MS analysis; type: ADME, organism-based; set-up: route oral, time 0 - last, dose 50 mg/kg; details: in vivo; in short: as §2
[7] = Observed MRT infinity in CD-1 mouse at 50 mg/kg, po by LC-MS/MS analysis; type: ADME, organism-based; details: in vivo; in short: as §2
[8] = Observed MRT infinity in CD-1 mouse at 25 mg/kg, iv by LC-MS/MS analysis; type: ADME, organism-based; details: in vivo; for MRT inf: CD-1, mouse; in short: as §2
[9] = AUClast in CD-1 mouse at 25 mg/kg, iv by LC-MS/MS analysis; type: ADME, organism-based; set-up: route intravenous, time 0 - last, dose 25 mg/kg; details: in vivo; in short: as §2
[10] = Oral bioavailability in CD-1 mouse at 50 mg/kg by LC-MS/MS analysis; type: ADME, organism-based; details: in vivo; in short: as §2
[11] = Stability of compound in stimulated gastric fluid incubated for 24 hrs by HPLC analysis; type: ADME; details: simulated gi fluid
In short: (§3)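 Compound solution was diluted into artificial gastric or intestinal juice and incubated at 37 °C. Samples were taken at 0, 1, 2, 3, 4, 6 and 24 h and quenched with ice-cold acetonitrile. After centrifugation, supernatants were analysed by HPLC.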

[12] = Stability of compound in stimulated intestinal fluid assessed as parent compound remaining measured after 4 hrs by HPLC analysis; type: ADME; details: simulated intestinal fluid, read-out: Stabilty; in short: as §3
[13] = Observed volume of distribution at steady state in CD-1 mouse at 25 mg/kg, iv by LC-MS/MS analysis; type: ADME, organism-based; details: in vivo; for Vd: CD-1, mouse, read-out: Vdss; in short: as §2
[14] = Tmax in CD-1 mouse at 50 mg/kg, po by LC-MS/MS analysis; type: ADME, organism-based; details: in vivo; in short: as §2
SARS-CoV-2 [15] = assay: as §1, with “10” for “5”; type: functional; details: Severe acute respiratory syndrome coronavirus 2, nCoV-2019BetaCoV/Wuhan/WIV04/, Vero C1008, time 25 hrs
[16] = Acute toxicity in ICR mouse assessed as effect on organ weight at 100 to 1000 mg/kg, po via gavage and measured after 7 days; type: organism-based; details: in vivo, 168 h, dose 100-1000 mg/kg, time 7 day
[17] = Acute toxicity in po dosed ICR mouse assessed as maximum tolerated dose measured after 7 days; type: organism-based; details: in vivo, time 7 day
In short: (§4)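 Male ICR mice (28–36 g), 3 per group, were fasted 16 h. Each got one oral gavage dose of 50, 100, 200, 500 or 1000 mg/kg in 5% DMSO, 5% Solution Hs15 and 90% saline. Clinical signs, body weight and food consumption were followed for 7 days, and animals were sacrificed on day 8.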

[18] = Acute toxicity in ICR mouse assessed as effect on body weight at 100 to 1000 mg/kg, po via gavage and measured after 7 days; type: organism-based; details: in vivo, 168 h, dose 100-1000 mg/kg, time 7 day; in short: as §4

C=C(C)[C@@]1(c2ccc3c(N)ncnn23)O[C@H](CO)[C@@H](O)[C@H]1O
inhibition at 5 µM (SARS-CoV-2 [1]): < 10%

Nc1ncnn2c([C@@H]3O[C@H](CO)[C@@H](O)[C@H]3F)ccc12
inhibition at 5 µM (SARS-CoV-2 [1]): < 10%

Nc1ncnn2c([C@@H]3O[C@H](CO)[C@@H](O)[C@H]3O)ccc12
Activity (Vero C1008): Toxic

N#C[C@@]1(c2cc(I)c3c(N)ncnn23)O[C@H](CO)[C@@H](O)[C@H]1O
inhibition at 5 µM (SARS-CoV-2 [1]): < 10%

CCC(CC)COC(=O)[C@H](C)N[P@](=O)(OC[C@H]1O[C@@](C#N)(c2ccc3c(N)ncnn23)[C@H](O)[C@@H]1O)Oc1ccccc1
pEC50 (SARS-CoV-2 [2]): 5.70 | inhibition at 5 µM (SARS-CoV-2 [1]): 65%

CC(C)[C@H](N)C(=O)O[C@H]1[C@@H](O)[C@](C#N)(c2ccc3c(N)ncnn23)O[C@@H]1CO.Cl.Cl
Cmax [3]: 1.51 µg/mL | t1/2 ([4]; mouse, 25 mg/kg): 0.61 h | half-life [5]: 1.72 h | AUC(0-t) [6]: 2.98 µg·h/mL | MRT inf [7]: 2.76 h | MRT ([8]; mouse, 25 mg/kg): 0.78 h | AUC(0-t) [9]: 5.42 µg·h/mL | F [10]: 27.5% | Stabilty [11]: Stable | remaining at 4 h [12]: 34% | Vdss ([13]; mouse, 25 mg/kg): 3.86 L/kg | pEC50 (SARS-CoV-2 [2]): 6.96 | Tmax [14]: 0.83 h | inhibition at 5 µM (SARS-CoV-2 [1]): 99%

CC(C)[C@H](N)C(=O)OC[C@H]1O[C@@](C#N)(c2ccc3c(N)ncnn23)[C@H](O)[C@@H]1O
Stabilty [11]: Stable | remaining at 4 h [12]: 9%

CCCCCOC(=O)Nc1ncnn2c([C@]3(C#N)O[C@H](CO)[C@@H](O)[C@H]3O)ccc12
inhibition at 10 µM (SARS-CoV-2 [15]): 65%

CC(C)C(=O)OC[C@H]1O[C@@](C#N)(c2ccc3c(N)ncnn23)[C@H](O)[C@@H]1O [OBELDESIVIR]
Cmax [3]: 6.68 µg/mL | half-life [4]: 4.77 h | half-life [5]: 2.46 h | AUC(0-t) [6]: 13.8 µg·h/mL | MRT inf [7]: 2.16 h | MRT inf [8]: 1.33 h | AUC(0-t) [9]: 7.98 µg·h/mL | F [10]: 86.6% | Stabilty [11]: Stable | remaining at 4 h [12]: 2% | Vd [13]: 4.17 L/kg | pEC50 (SARS-CoV-2 [2]): 6.64 | Tmax [14]: 0.42 h | Activity [16]: Non-Toxic | MTD at 168 h [17]: 1000 mg/kg | inhibition at 5 µM (SARS-CoV-2 [1]): 99% | Activity [18]: Non-Toxic

N#C/C=C/[C@@]1(c2ccc3c(N)ncnn23)O[C@H](CO)[C@@H](O)[C@H]1O
inhibition at 5 µM (SARS-CoV-2 [1]): < 10%

N#C[C@@]1(c2ccc3c(N)ncnn23)O[C@H](CO)[C@@H](O)[C@H]1O [GS-441524]
pEC50 (SARS-CoV-2 [2]): 6.32 | inhibition at 5 µM (SARS-CoV-2 [1]): 99%

N#C[C@@]1(c2cc(Cl)c3c(N)ncnn23)O[C@H](CO)[C@@H](O)[C@H]1O
inhibition at 5 µM (SARS-CoV-2 [1]): < 10%

Br.CC(C)C(=O)OC[C@H]1O[C@@](C#N)(c2ccc3c(N)ncnn23)[C@H](OC(=O)C(C)C)[C@@H]1OC(=O)C(C)C
half-life [4]: 2.48 h | half-life [5]: 2.71 h | AUC(0-t) [6]: 7.11 µg·h/mL | AUC(0-t) [9]: 3.6 µg·h/mL

Nc1ncnn2c([C@]3(CO)O[C@H](CO)[C@@H](O)[C@H]3O)ccc12
inhibition at 5 µM (SARS-CoV-2 [1]): < 10%

NC(=O)[C@@]1(c2ccc3c(N)ncnn23)O[C@H](CO)[C@@H](O)[C@H]1O
inhibition at 5 µM (SARS-CoV-2 [1]): < 10%

CC(=O)[C@@]1(c2ccc3c(N)ncnn23)O[C@H](CO)[C@@H](O)[C@H]1O
inhibition at 5 µM (SARS-CoV-2 [1]): < 10%

CCC(CC)COC(=O)[C@H](C)N[P@](=O)(OC[C@H]1O[C@@](C#N)(c2cc(F)c3c(N)ncnn23)[C@H](O)[C@@H]1O)Oc1ccccc1
inhibition at 10 µM (SARS-CoV-2 [15]): 82%

Nc1ncnn2c([C@@H]3O[C@H](CO)[C@@H](O)C3(F)F)ccc12
inhibition at 5 µM (SARS-CoV-2 [1]): < 10%

CO[C@@H]1[C@H](O)[C@@H](CO)O[C@@]1(C#N)c1ccc2c(N)ncnn12
inhibition at 5 µM (SARS-CoV-2 [1]): < 10%

N#C[C@@]1(c2cc(F)c3c(N)ncnn23)O[C@H](CO)[C@@H](O)[C@H]1O
pEC50 (SARS-CoV-2 [2]): 5.48 | inhibition at 10 µM (SARS-CoV-2 [15]): 97% | inhibition at 5 µM (SARS-CoV-2 [1]): 80%

N#Cc1cc([C@]2(C#N)O[C@H](CO)[C@@H](O)[C@H]2O)n2ncnc(N)c12
inhibition at 5 µM (SARS-CoV-2 [1]): < 10%

N#C[C@@]1(c2ccc3c(O)ncnn23)O[C@H](CO)[C@@H](O)[C@H]1O
inhibition at 5 µM (SARS-CoV-2 [1]): < 10%

CC(C)C(=O)O[C@H]1[C@@H](OC(=O)C(C)C)[C@](C#N)(c2ccc3c(N)ncnn23)O[C@@H]1CO
inhibition at 5 µM (SARS-CoV-2 [1]): 99%

OC[C@H]1O[C@@H](c2ccc3c(NO)ncnn23)[C@H](O)[C@@H]1O
inhibition at 5 µM (SARS-CoV-2 [1]): < 10%

CC(C)C(=O)OC[C@H]1O[C@@](C#N)(c2ccc3c(N)ncnn23)[C@H](O)[C@@H]1OC(=O)C(C)C
inhibition at 5 µM (SARS-CoV-2 [1]): 99%

CC(C)C(=O)O[C@H]1[C@@H](O)[C@](C#N)(c2ccc3c(N)ncnn23)O[C@@H]1CO
Cmax [3]: 7.88 µg/mL | half-life [4]: 0.83 h | half-life [5]: 1.11 h | AUC(0-t) [6]: 14.6 µg·h/mL | MRT inf [7]: 1.82 h | MRT inf [8]: 1.07 h | AUC(0-t) [9]: 10.2 µg·h/mL | F [10]: 71.6% | Stabilty [11]: Stable | remaining at 4 h [12]: 100% | Vd [13]: 2.59 L/kg | pEC50 (SARS-CoV-2 [2]): 6.60 | Tmax [14]: 0.33 h | inhibition at 5 µM (SARS-CoV-2 [1]): 99%

— ChEMBL document CHEMBL4823313 (Bioorg Med Chem, 2021)
